Test results taken from ChEMBL document CHEMBL1129929, “Analogues of methotrexate in rheumatoid arthritis. 1. Effects of 10-deazaaminopterin analogues on type II collagen-induced arthritis in mice” (J Med Chem, 1997).

Columns and labels:
[1] = Concentration required to inhibit the growth of chang liver cells; assay type: functional; conditions: Homo sapiens
Mus musculus [2] = experiment: Tested for antiinflammatory activity on mouse type II collagen arthritis as Paw swelling* of all animals in each group on day 37 at intraperitoneal dose of 12 mg/kg; assay type: functional
How it was run: (§1)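 DBA/1 mice immunized with bovine type II collagen (Courtenay method, modified), antigen booster at day 21. Compounds given ip from 2 days before the first collagen challenge, then every 2 days. Hind paw dimensions (mm) measured for both limbs of all animals, expressed as mean ± SD. Eight mice per dose; untreated controls pooled from four experiments (48 animals).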

Mus musculus [3] = experiment: Incidence of disease(mouse type II collagen arthritis) was scored as the percentage of animals within each experimental group that exhibited joint or limb inflammation on day 30 at intraperitoneal of dose 12 mg/kg; assay type: functional
How it was run: (§2)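 DBA/1 mice were immunized with bovine type II collagen (modified Courtenay method), with a collagen booster on day 21. Compounds were given ip starting 2 days before the first collagen challenge and every 2 days thereafter. Incidence was the percentage of animals per group with joint or limb inflammation, scored on days 23, 30, 37 and 44.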

Mus musculus [4] = experiment: Tested for antiinflammatory activity on mouse type II collagen arthritis as Paw swelling* of all animals in each group on day 23 at intraperitoneal dose of 18 mg/kg; assay type: functional; how it was run: as §1
Mus musculus [5] = experiment: Incidence of disease(mouse type II collagen arthritis) was scored as the percentage of animals within each experimental group that exhibited joint or limb inflammation on day 44 at intraperitoneal of dose 18 mg/kg; assay type: functional; how it was run: as §2
Mus musculus [6] = experiment: Incidence of disease(mouse type II collagen arthritis) was scored as the percentage of animals within each experimental group that exhibited joint or limb inflammation on day 23 at intraperitoneal of dose 12 mg/kg; assay type: functional; how it was run: as §2
Mus musculus [7] = experiment: Tested for antiinflammatory activity on mouse type II collagen arthritis as Paw swelling* of all animals in each group on day 30 at intraperitoneal dose of 12 mg/kg; assay type: functional; how it was run: as §1
Mus musculus [8] = experiment: Tested for antiinflammatory activity on mouse type II collagen arthritis as Paw swelling* of all animals in each group on day 44 at intraperitoneal dose of 12 mg/kg; assay type: functional; how it was run: as §1
Mus musculus [9] = experiment: Incidence of disease(mouse type II collagen arthritis) was scored as the percentage of animals within each experimental group that exhibited joint or limb inflammation on day 23 at intraperitoneal dose of 18 mg/kg; assay type: functional; how it was run: as §2
L1210 = experiment: Concentration required to inhibit the growth of L1210 cells; assay type: functional, cell-based; conditions: Mus musculus
Mus musculus [10] = experiment: Tested for antiinflammatory activity on mouse type II collagen arthritis as Paw swelling* of all animals in each group on day 23 at intraperitoneal dose of 12 mg/kg; assay type: functional; how it was run: as §1
Mus musculus [11] = experiment: Incidence of disease(mouse type II collagen arthritis) was scored as the percentage of animals within each experimental group that exhibited joint or limb inflammation on day 37 at intraperitoneal of dose 18 mg/kg; assay type: functional; how it was run: as §2
Mus musculus [12] = experiment: Tested for antiinflammatory activity on mouse type II collagen arthritis as Paw swelling* of all animals in each group on day 44 at intraperitoneal dose of 18 mg/kg; assay type: functional; how it was run: as §1
Mus musculus [13] = experiment: Tested for antiinflammatory activity on mouse type II collagen arthritis as Paw swelling* of all animals in each group on day 30 at intraperitoneal dose of 18 mg/kg; assay type: functional; how it was run: as §1
Mus musculus [14] = experiment: Incidence of disease(mouse type II collagen arthritis) was scored as the percentage of animals within each experimental group that exhibited joint or limb inflammation on day 44 at intraperitoneal of dose 12 mg/kg; assay type: functional; how it was run: as §2
Mus musculus [15] = experiment: Tested for antiinflammatory activity on mouse type II collagen arthritis as Paw swelling* of all animals in each group on day 37 at intraperitoneal dose of 18 mg/kg; assay type: functional; how it was run: as §1
Mus musculus [16] = experiment: Incidence of disease(mouse type II collagen arthritis) was scored as the percentage of animals within each experimental group that exhibited joint or limb inflammation on day 37 at intraperitoneal of dose 12 mg/kg; assay type: functional; how it was run: as §2
Mus musculus [17] = experiment: Incidence of disease(mouse type II collagen arthritis) was scored as the percentage of animals within each experimental group that exhibited joint or limb inflammation on day 30 at intraperitoneal of dose 18 mg/kg; assay type: functional; how it was run: as §2

Compound `Nc1nc(N)c2nc(CCc3ccc(C(=O)NC(CCC(=O)O)C(=O)O)s3)cnc2n1` (stereo not drawn) has an IC50 [1] of 3.1 nM, a Paw swelling (Mus musculus [2]) of 2.28 mm and an Animals (Mus musculus [3]) of 0%. The Paw swelling (Mus musculus [4]) was 2.14 mm, the Animals (Mus musculus [5]) was 25% and the Animals (Mus musculus [6]) was 0%. The Paw swelling (Mus musculus [7]) was 2.15 mm, the Paw swelling (Mus musculus [8]) was 2.58 mm and the Animals (Mus musculus [9]) was 0%. The IC50 (L1210) was 8.1 nM, the Paw swelling (Mus musculus [10]) was 2.15 mm and the Animals (Mus musculus [11]) was 38%. It also gave a Paw swelling (Mus musculus [12]) of 2.38 mm, a Paw swelling (Mus musculus [13]) of 2.16 mm and an Animals (Mus musculus [14]) of 50%. The Paw swelling (Mus musculus [15]) was 2.26 mm, the Animals (Mus musculus [16]) was 50% and the Animals (Mus musculus [17]) was 0%.
